Source: PubChem BioAssay (several laboratories)
FID counter – displaces DNA intercalator in HCV helicase counter-screen; DNA fluorescent intercalator displacement, fluorescence; actives 0.17% (n = 290,000); inhibition, % at 7.9 µM; in the data active means inhibition above about 37%;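 further: 0% = vehicle and 100% = reference compound; higher means more ethidium bromide displaced from hairpin DNA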
TRPC6 activator – mouse TRPC6 channel activation; Q61143; HEK293-TRPC6 membrane potential dye fluorescence; active compounds read high; B-score at 10 µM; actives 0.13% (n = 310,000); AID 2550;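 active means B-score of the integrated fluorescence ratio above library mean plus 3 SD, and starting fluorescence ratio within library mean plus 5 SD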;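 further: higher score means more depolarization so channel activation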
TRPC6 inhibitor – blocks the mouse TRPC6 cation channel; HEK293-TRPC6, membrane potential dye, ACh-evoked depolarization; active compounds read low; Q61143; actives 1.1% (n = 310,000); B-score at 10 µM;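 active means B-score under library mean minus 3 SD, initial fluorescence not abnormally high, positive integrated signal ratio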;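 further: B-score derived from integrated fluorescence ratio over the kinetic read; more negative B-score means stronger inhibition of depolarization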
TRPC4 potent – allosteric potentiators of mouse TRPC4 channel. HEK293 TRPC4beta/mu-opioid, DAMGO EC20, Fluo-4 Ca2+ flux; active compounds read high. B-score at 10 µM. actives 0.42% (n = 310,000). AID 2227;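 active means B-score of calcium response area above 5 SD of library B-scores, with initial fluorescence ratio within 5 SD of library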;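 further: B-score of integrated fluorescence ratio over time as area under calcium response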
TRPC4 agonist – TRPC4 (mouse) channel activation; Q9QUQ5; HEK293 TRPC4beta/mu-opioid, Fluo4 calcium fluorescence; active compounds read high; B-score at 10 µM; actives 0.49% (n = 310,000);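 active means B-score above 5 SD of library B-scores, and initial fluorescence ratio not above library mean plus 5 SD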;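 further: positive B-score marks a calcium rise read as TRPC4 activation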
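Test system: HEK293 cells stably co-expressing mouse TRPC4beta and mu-opioid receptor | Schedule: Fluo4 dye loading 45 min at room temperature, 110 s recording | Measured by: Kinetic Fluo4 calcium fluorescence, 5 s baseline at 1 Hz | Evaluation: B score of integrated ratio | Controls: Buffer (low) and maximal DAMGO (high)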
TRPC4 block – blocks the mouse TRPC4 cation channel. Q9QUQ5. HEK293 TRPC4beta/mu-opioid, DAMGO-evoked Fluo4 calcium flux; active compounds read low. B-score at 10 µM. actives 0.39% (n = 300,000);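 active means B-score over 3 SD under the library average, no early fluorescence shift, positive overall ratio signal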
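System: stable TRPC4beta/mu-opioid receptor HEK293 cells; Dosing: single-point compound dosing; Measured by: Fluo4 Ca2+ flux fluorescence; Read-out basis: per-well B score of integrated baseline-normalized Fluo4 ratio.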
* marks the source's active call; other numbers are inactive results; i = inactive; / = not tested or not shown. Only some compounds are listed: those with a hit (about 2.3% of all), similar ones and a draw of the others.

SMILES | FID counter | TRPC6 activator | TRPC6 inhibitor | TRPC4 potent | TRPC4 agonist | TRPC4 block
CCn1c(=S)sc2c(=O)n(CC(=O)Nc3cccc(OC)c3)c(C)nc21 | -1.1 | i | i | i | i | i
COc1ccc(F)cc1CN1CCN(C(=O)CCC(=O)Nc2nnc(C(C)C)s2)CC1 | -28.4 | i | i | i | 69* | i
CCN(CC)CCSc1nc(O)c(-c2ccccc2)c(=O)[nH]1 | -1.7 | i | i | i | i | i
Cc1oc(-c2ccc(Cl)cc2)nc1CSCC(=O)NC1CCN(Cc2ccccc2)CC1 | 20.8 | i | i | 12* | i | i
CN1C2C=C(N(CCc3ccccc3)C(=O)c3ccc(Cl)cc3)CC1CC2 (configuration not stated) | 14.4 | i | i | i | 99* | i
Cc1cc(Cl)ccc1OC(C)C(=O)Nc1ccccc1N1CCOCC1 (configuration not stated) | -6.2 | i | i | 22* | i | i
COc1ccc(-c2cc3nc(C)cc(-c4ccc(OC)cc4)n3n2)cc1 | -17.1 | i | i | i | i | i
c1ccc(CN2CCN(Cc3c[nH]c4ccccc34)CC2)cc1 | 5.1 | i | i | i | i | -6*
N#CC1=C(N)OC2=C(C(=O)CCC2)C1c1cc2c(cc1Br)OCO2 (configuration not stated) | -1.9 | i | i | i | i | i
CCOC(=O)C(C)c1n[nH]c(=O)c2ccccc12 (configuration not stated) | -3.1 | i | i | 13* | i | i
COc1ccc2nc(SCC(N)=O)[nH]c2c1 | 2.2 | i | i | i | i | i
CCN1CCN(C(=O)c2cc(COc3ccc(C(C)=O)cc3OC)on2)CC1 | -12.6 | i | i | i | i | i
CC(C)(C)[C@]1(O)CCN2C[C@H]3c4ccccc4CCc4cccc(c43)[C@@H]2C1 | 0.0 | i | i | i | 61* | i
Cc1[nH]c2c(ccc3ccccc32)c1C1C(CCN)C1(C)C (configuration not stated) | 6.2 | i | i | i | 70* | i
COc1cc2ccccc2c2c1CCCC2=O | -5.8 | i | i | i | i | -6*
COc1ccc(OCc2n(CC(=O)OC3CC(C)CCC3C(C)C)c3ccccc3[n+]2C)cc1 (configuration not stated) | 40.3* | i | i | i | i | i
Oc1ccccc1-c1cc(C(F)(F)C(F)F)[nH]n1 | 2.1 | i | i | i | i | i
OCC1(CC2CCCCO2)CCN(Cc2nc3ccccc3[nH]2)CC1 (configuration not stated) | -2.7 | i | i | i | 110* | -8*
CCCCCCCNC(=O)COc1ccc2c(c1)C(=O)CC(C)(C)O2 | -33.0 | i | i | i | i | -5*
C#CCOCCOCCOCCNc1nc(N2CCN(C(=O)[C@H](CCC(=O)O)n3cc(C(N)CC(C)C)nn3)CC2)nc(N2CCN(C(=O)[C@H](Cc3ccc(O)cc3)n3cc(C(N)CC(C)C)nn3)CC2)n1 (some centres not stated) | 12.4 | i | i | i | i | i
Cc1ccc(N2CCN(c3ccc(NCc4nc5ccccc5n4C)cc3)CC2)cc1 | -7.0 | i | i | i | 122* | i
CCCN1CCC(NC(=O)Nc2ccc(F)cc2F)CC1 | 4.2 | i | i | i | 43* | i
COc1cc(C(=O)OCC(=O)NCc2ccc(F)cc2)ccc1OCC(C)C | -22.9 | i | i | i | i | i
COc1ccc(CNCCC(c2ccccc2)C2CCOC(C)(C)C2)cc1 (configuration not stated) | 29.4 | i | i | i | 60* | i
CN(C)CCCN(C(=O)c1ccc(S(=O)(=O)N(C)Cc2ccccc2)cc1)c1nc2cc3c(cc2s1)OCO3 | 35.0 | i | i | i | 48* | i
SMILES | FID counter | TRPC6 activator | TRPC6 inhibitor | TRPC4 potent | TRPC4 agonist | TRPC4 block
S=C(NCCCc1ccccc1)NC1CCCCC1 | -20.1 | i | i | i | i | i
COc1cc(CCC(=O)OCC(=O)Nc2ccc(F)c(F)c2F)cc(OC)c1OC | -27.4 | i | i | i | i | i
CCOC(=O)c1ccccc1NC(=O)COC(=O)C(CCSC)NC(=O)COc1ccccc1 (configuration not stated) | / | i | i | i | i | i
CCNc1nc(CSc2ccccc2)nc2sc(C)c(C)c12 | -7.9 | i | i | i | i | i
CC(C)(C)C(=O)N1CCN(c2ccc([N+](=O)[O-])cc2-n2cccc2)CC1 | -17.7 | i | i | 16* | i | i
O=C(c1ccccc1Br)N1CCc2c([nH]c3ccccc23)C1 | -26.4 | i | i | i | i | i
Cc1nc(-c2ccc(F)cc2)c(CC(=O)Nc2ccc(C)c(S(=O)(=O)N3CCOCC3)c2)s1 | -25.9 | i | i | i | i | i
Cc1ccc(S(=O)(=O)N2CCCOC2CNC(=O)C(=O)NC2CCCC2)cc1 (configuration not stated) | -29.0 | i | i | i | i | i
CCn1c(-c2csc(C(C)C)c2)n[nH]c1=S | -11.3 | i | i | i | i | i
COc1ccc(-n2cc(CNCCc3cnc[nH]3)c(-c3cccc(F)c3)n2)cc1 | 11.2 | i | i | i | i | i
C[C@@H]1CCC(=O)N(CC[C@H](Sc2ccccc2)c2ccccc2)CC1 | -37.9 | i | i | i | i | i
O=C1N=c2ccccc2=C1c1c(O)[nH]c2c(C(F)(F)F)cccc12 | 4.0 | i | i | i | i | i
CC(=C1C(=O)c2ccccc2C1=O)N1CCN(C/C=C/c2ccccc2)CC1 | -5.1 | i | i | i | 49* | i
COc1ccc(C(CNC(=S)NCc2ccccc2)N2CCCC2)cc1 (configuration not stated) | 22.1 | i | i | i | i | -6*
COc1cccc(C=O)c1OC(=O)N1CCOCC1 | -5.4 | i | i | i | i | i
Cc1onc(-c2ccccc2)c1C(=O)NC(=S)NNC(=O)c1ccncc1 | -1.2 | i | i | i | i | i
CCS(=O)(=O)N1Cc2ccccc2CC1C(=O)NCCc1ccccc1 (configuration not stated) | -17.4 | i | i | i | i | i
Cc1ccc(C(=O)N2CCN(Cc3ccc4c(c3)OCO4)CC2)c(Cl)c1 | -27.2 | i | i | i | i | i
Cc1ccc2nc(N(CCCN(C)C)C(=O)c3ccc4ncsc4c3)sc2c1 | 33.0 | i | i | i | i | i
